# ChEMBL document CHEMBL4732237, “Discovery of 4-alkoxy-2-aryl-6,7-dimethoxyquinolines as a new class of topoisomerase I inhibitors endowed with potent in vitro anticancer activity” (2021)
# Tests used:
# Assay type in all cases: functional
# Details in all cases: read-out: GI
# HL-60(TB) = test: Growth inhibition of human HL-60(TB) cells at 10 uM incubated for 48 hrs by sulforhodamine B assay relative to control
# Summary of the method: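 NCI-60 one-dose screen: same culture, 48 h drug exposure and SRB read-out. Reported as percent growth relative to no-drug control and to time-zero cell number; 0–100 means growth inhibition, below 0 means lethality.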
# MDA-MB-435 = test: Growth inhibition of human MDA-MB-435 cells at 10 uM incubated for 48 hrs by sulforhodamine B assay relative to control
# Summary of the method: (§1)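 NCI-60 single-dose screen. Cells were grown in RPMI 1640 with 5% FBS and 2 mM L-glutamine and plated 24 h before drug addition. Compound was added at one concentration in DMSO-derived medium and incubated for 48 h at 37 °C in 5% CO2. Read-out was SRB protein stain at 515 nm. Result is percent growth versus the no-drug control and the time-zero cell count; values below 0 indicate lethality.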
# Hs-578T = test: Growth inhibition of human HS-578T cells at 10 uM incubated for 48 hrs by sulforhodamine B assay relative to control; summary of the method: as §1
# LOX IMVI = test: Growth inhibition of human LOX IMVI cells at 10 uM incubated for 48 hrs by sulforhodamine B assay relative to control; summary of the method: as §1
# UO-31 = test: Growth inhibition of human UO-31 cells at 10 uM incubated for 48 hrs by sulforhodamine B assay relative to control
# Summary of the method: (§2)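 NCI one-dose screen across a 59-line panel. Cells were grown in RPMI 1640 with 5% FBS and 2 mM L-glutamine, plated and pre-incubated 24 h, then exposed to drug for 48 h at 37 °C, 5% CO2. Adherent cells were fixed with cold TCA (10% final), stained with 0.4% SRB in 1% acetic acid and read at 515 nm. Result is percent growth relative to no-drug control and time-zero cell count.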
# MCF7 = test: Growth inhibition of human MCF7 cells at 10 uM incubated for 48 hrs by sulforhodamine B assay relative to control; summary of the method: as §1
# SNB-19 = test: Growth inhibition of human SNB-19 cells at 10 uM incubated for 48 hrs by sulforhodamine B assay relative to control
# Summary of the method: (§3)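 NCI one-dose screen. Cells grown in RPMI 1640 with 5% FBS and 2 mM L-glutamine, plated and incubated 24 h at 37 °C, 5% CO2. DMSO-dissolved drug added, then 48 h further incubation. Adherent cells fixed with cold TCA, suspension cells fixed after settling. Stained with 0.4% SRB, absorbance read at 515 nm. Reported as percent growth relative to no-drug control and time-zero cell number.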
# SK-MEL-28 = test: Growth inhibition of human SK-MEL-28 cells at 10 uM incubated for 48 hrs by sulforhodamine B assay relative to control; summary of the method: as §3
# M14 = test: Growth inhibition of human M14 cells at 10 uM incubated for 48 hrs by sulforhodamine B assay relative to control; summary of the method: as §1
# HOP-62 = test: Growth inhibition of human HOP-62 cells at 10 uM incubated for 48 hrs by sulforhodamine B assay relative to control; summary of the method: as §1
# A498 = test: Growth inhibition of human A498 cells at 10 uM incubated for 48 hrs by sulforhodamine B assay relative to control; summary of the method: as §2
# BT-549 = test: Growth inhibition of human BT-549 cells at 10 uM incubated for 48 hrs by sulforhodamine B assay relative to control; summary of the method: as §1
# SNB-75 = test: Growth inhibition of human SNB-75 cells at 10 uM incubated for 48 hrs by sulforhodamine B assay relative to control; summary of the method: as §3
# OVCAR-3 = test: Growth inhibition of human OVCAR-3 cells at 10 uM incubated for 48 hrs by sulforhodamine B assay relative to control; summary of the method: as §3
# IGROV-1 = test: Growth inhibition of human IGROV-1 cells at 10 uM incubated for 48 hrs by sulforhodamine B assay relative to control; summary of the method: as §1
# UACC-62 = test: Growth inhibition of human UACC-62 cells at 10 uM incubated for 48 hrs by sulforhodamine B assay relative to control; summary of the method: as §2
# COLO 205 = test: Growth inhibition of human COLO 205 cells at 10 uM incubated for 48 hrs by sulforhodamine B assay relative to control; summary of the method: as §1
# NCI-H522 = test: Growth inhibition of human NCI-H522 cells at 10 uM incubated for 48 hrs by sulforhodamine B assay relative to control; summary of the method: as §3
# MDA-MB-231 = test: Growth inhibition of human MDA-MB-231 cells at 10 uM incubated for 48 hrs by sulforhodamine B assay relative to control; summary of the method: as §1
# Malme-3M = test: Growth inhibition of human Malme-3M cells at 10 uM incubated for 48 hrs by sulforhodamine B assay relative to control; summary of the method: as §3
# SK-MEL-2 = test: Growth inhibition of human SK-MEL-2 cells at 10 uM incubated for 48 hrs by sulforhodamine B assay relative to control; summary of the method: as §3
# NCI-H23 = test: Growth inhibition of human NCI-H23 cells at 10 uM incubated for 48 hrs by sulforhodamine B assay relative to control; summary of the method: as §3
# NCI/ADR-RES = test: Growth inhibition of human NCI/ADR-RES cells at 10 uM incubated for 48 hrs by sulforhodamine B assay relative to control; summary of the method: as §3
# SN12C = test: Growth inhibition of human SN12C cells at 10 uM incubated for 48 hrs by sulforhodamine B assay relative to control; summary of the method: as §3
# SK-OV-3 = test: Growth inhibition of human SK-OV-3 cells at 10 uM incubated for 48 hrs by sulforhodamine B assay relative to control; summary of the method: as §3
# MOLT-4 = test: Growth inhibition of human MOLT-4 cells at 10 uM incubated for 48 hrs by sulforhodamine B assay relative to control; summary of the method: as §3
# SF-268 = test: Growth inhibition of human SF-268 cells at 10 uM incubated for 48 hrs by sulforhodamine B assay relative to control; summary of the method: as §3
# HOP-92 = test: Growth inhibition of human HOP-92 cells at 10 uM incubated for 48 hrs by sulforhodamine B assay relative to control; summary of the method: as §1
# PC-3 = test: Growth inhibition of human PC-3 cells at 10 uM incubated for 48 hrs by sulforhodamine B assay relative to control; summary of the method: as §3
# T47D = test: Growth inhibition of human T47D cells at 10 uM incubated for 48 hrs by sulforhodamine B assay relative to control; summary of the method: as §2
# OVCAR-5 = test: Growth inhibition of human OVCAR-5 cells at 10 uM incubated for 48 hrs by sulforhodamine B assay relative to control; summary of the method: as §3
# OVCAR-4 = test: Growth inhibition of human OVCAR-4 cells at 10 uM incubated for 48 hrs by sulforhodamine B assay relative to control; summary of the method: as §3
# K562 = test: Growth inhibition of human K562 cells at 10 uM incubated for 48 hrs by sulforhodamine B assay relative to control; summary of the method: as §1
# NCI-H226 = test: Growth inhibition of human NCI-H226 cells at 10 uM incubated for 48 hrs by sulforhodamine B assay relative to control; summary of the method: as §3
# NCI-H322M = test: Growth inhibition of human NCI-H322M cells at 10 uM incubated for 48 hrs by sulforhodamine B assay relative to control; summary of the method: as §3
# SF-295 = test: Growth inhibition of human SF-295 cells at 10 uM incubated for 48 hrs by sulforhodamine B assay relative to control; summary of the method: as §3
Compound,inhibition of growth at 10 µM (HL-60(TB)),inhibition of growth at 10 µM (MDA-MB-435),inhibition of growth at 10 µM (Hs-578T),inhibition of growth at 10 µM (LOX IMVI),inhibition of growth at 10 µM (UO-31),inhibition of growth at 10 µM (MCF7),inhibition of growth at 10 µM (SNB-19),inhibition of growth at 10 µM (SK-MEL-28),inhibition of growth at 10 µM (M14),inhibition of growth at 10 µM (HOP-62),inhibition of growth at 10 µM (A498),inhibition of growth at 10 µM (BT-549),inhibition of growth at 10 µM (SNB-75),inhibition of growth at 10 µM (OVCAR-3),inhibition of growth at 10 µM (IGROV-1),inhibition of growth at 10 µM (UACC-62),inhibition of growth at 10 µM (COLO 205),inhibition of growth at 10 µM (NCI-H522),inhibition of growth at 10 µM (MDA-MB-231),inhibition of growth at 10 µM (Malme-3M),also measured
COc1cc2nc(-c3ccc(Cl)cc3)cc(OCCN3CCOCC3)c2cc1OC,3%,3%,3%,3%,3%,3%,3%,3%,3%,3%,3%,3%,3%,3%,3%,3%,3%,3%,3%,3%,inhibition of growth at 10 µM (SK-MEL-2): 3%; inhibition of growth at 10 µM (NCI-H23): 3%; inhibition of growth at 10 µM (NCI/ADR-RES): 3%; inhibition of growth at 10 µM (SN12C): 3%; inhibition of growth at 10 µM (SK-OV-3): 3%; inhibition of growth at 10 µM (MOLT-4): 3%; inhibition of growth at 10 µM (SF-268): 3%; inhibition of growth at 10 µM (HOP-92): 3%; inhibition of growth at 10 µM (PC-3): 3%; inhibition of growth at 10 µM (T47D): 3%; inhibition of growth at 10 µM (OVCAR-5): 3%; inhibition of growth at 10 µM (OVCAR-4): 3%; inhibition of growth at 10 µM (K562): 3%; inhibition of growth at 10 µM (NCI-H226): 3%; inhibition of growth at 10 µM (NCI-H322M): 3%; inhibition of growth at 10 µM (SF-295): 3%
COc1cc2nc(-c3ccc(C(F)(F)F)cc3)cc(OCCN3CCOCC3)c2cc1OC,13%,13%,13%,13%,13%,13%,13%,13%,13%,13%,13%,13%,13%,13%,13%,13%,13%,13%,13%,13%,inhibition of growth at 10 µM (SK-MEL-2): 13%; inhibition of growth at 10 µM (NCI-H23): 13%; inhibition of growth at 10 µM (NCI/ADR-RES): 13%; inhibition of growth at 10 µM (SN12C): 13%; inhibition of growth at 10 µM (SK-OV-3): 13%; inhibition of growth at 10 µM (MOLT-4): 13%; inhibition of growth at 10 µM (SF-268): 13%; inhibition of growth at 10 µM (HOP-92): 13%; inhibition of growth at 10 µM (PC-3): 13%; inhibition of growth at 10 µM (T47D): 13%; inhibition of growth at 10 µM (OVCAR-5): 13%; inhibition of growth at 10 µM (OVCAR-4): 13%; inhibition of growth at 10 µM (K562): 13%; inhibition of growth at 10 µM (NCI-H226): 13%; inhibition of growth at 10 µM (NCI-H322M): 13%; inhibition of growth at 10 µM (SF-295): 13%
COc1cc2nc(-c3ccsc3)cc(OCCCN3CCC(O)CC3)c2cc1OC,32%,32%,32%,32%,32%,32%,32%,32%,32%,32%,32%,32%,32%,32%,32%,32%,32%,32%,32%,32%,inhibition of growth at 10 µM (SK-MEL-2): 32%; inhibition of growth at 10 µM (NCI-H23): 32%; inhibition of growth at 10 µM (NCI/ADR-RES): 32%; inhibition of growth at 10 µM (SN12C): 32%; inhibition of growth at 10 µM (SK-OV-3): 32%; inhibition of growth at 10 µM (MOLT-4): 32%; inhibition of growth at 10 µM (SF-268): 32%; inhibition of growth at 10 µM (HOP-92): 32%; inhibition of growth at 10 µM (PC-3): 32%; inhibition of growth at 10 µM (T47D): 32%; inhibition of growth at 10 µM (OVCAR-5): 32%; inhibition of growth at 10 µM (OVCAR-4): 32%; inhibition of growth at 10 µM (K562): 32%; inhibition of growth at 10 µM (NCI-H226): 32%; inhibition of growth at 10 µM (NCI-H322M): 32%; inhibition of growth at 10 µM (SF-295): 32%
COc1cc2nc(-c3ccc(C(F)(F)F)cc3)cc(OCCN3CCC(O)CC3)c2cc1OC,13%,13%,13%,13%,13%,13%,13%,13%,13%,13%,13%,13%,13%,13%,13%,13%,13%,13%,13%,13%,inhibition of growth at 10 µM (SK-MEL-2): 13%; inhibition of growth at 10 µM (NCI-H23): 13%; inhibition of growth at 10 µM (NCI/ADR-RES): 13%; inhibition of growth at 10 µM (SN12C): 13%; inhibition of growth at 10 µM (SK-OV-3): 13%; inhibition of growth at 10 µM (MOLT-4): 13%; inhibition of growth at 10 µM (SF-268): 13%; inhibition of growth at 10 µM (HOP-92): 13%; inhibition of growth at 10 µM (PC-3): 13%; inhibition of growth at 10 µM (T47D): 13%; inhibition of growth at 10 µM (OVCAR-5): 13%; inhibition of growth at 10 µM (OVCAR-4): 13%; inhibition of growth at 10 µM (K562): 13%; inhibition of growth at 10 µM (NCI-H226): 13%; inhibition of growth at 10 µM (NCI-H322M): 13%; inhibition of growth at 10 µM (SF-295): 13%
